Here are results for one molecule from ChEMBL document CHEMBL4715793 (J Med Chem, 2016).

The subject of one series is Huh7.5. Briefly: Effect on Hsc70 expression level in human Huh7.5 cells at 6.25 to 25 uM by Western blot analysis. Conditions: dose 6.25-25 µM. The series is classed as functional, cell-based. (A western blot detects proteins with antibodies after separation by electrophoresis.)
Series [1] can be described thus: Cytotoxicity against human Huh7.5 cells assessed as reduction in cell viability incubated for 72 hrs by MTT assay. The series is classed as cell-based. In outline:
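Huh7.5 cells seeded at 3 × 10^4/cm2, grown 24 h, then exposed to compound for 72 h. Viability read by MTT assay. CC50 by Reed & Muench method, mean ± SD from three independent experiments.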
For orientation: Tetrazolium dyes change colour on reduction, which living cells bring about.

The subject of series [2] is Hepacivirus hominis. The experiment in a line: Inhibition of HCV NS5A.
The subject of series [3] is Hepacivirus hominis. Briefly: Inhibition of HCV NS3/4a protease.
Series [4] relates to Hepatitis C virus. The experiment in a line: Antiviral activity against wild-type HCV J6/JFH/JC1 infected in human Huh7.5 cells assessed as inhibition of viral replication measured after 72 hrs by qRT-PCR analysis. The series is classed as functional, organism-based, Hepacivirus hominis. Conditions: J6/JFH/JC1, Huh7.5, 72 h. In short, it runs like this:
(§1)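 Huh7.5 cells seeded at 3 × 10^4/cm2 and incubated 24 h. Infected with wild-type HCVcc stock (45 IU/cell) with compound or solvent control added at the same time. After 72 h, intracellular RNA measured by one-step qRT-PCR and core protein by Western blot. EC50 by Reed & Muench method, mean ± SD from three independent experiments.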

Series [5] has as its system Hepatitis C virus. Briefly: Antiviral activity against HCV J6/JFH/JC1 harboring S282T mutant infected in human Huh7.5 cells assessed as inhibition of viral replication measured after 72 hrs by qRT-PCR analysis. The series is classed as functional, organism-based, Hepacivirus hominis. Conditions: J6/JFH/JC1, Huh7.5, 72 h. For orientation: In qPCR the cycle at which signal appears reflects the starting amount.

In series [6] the target is T1, Chondroitin sulfate N-acetylgalactosaminyltransferase 1 (Homo sapiens) (UniProt Q8TDX6).
T1 sequence (whole entry): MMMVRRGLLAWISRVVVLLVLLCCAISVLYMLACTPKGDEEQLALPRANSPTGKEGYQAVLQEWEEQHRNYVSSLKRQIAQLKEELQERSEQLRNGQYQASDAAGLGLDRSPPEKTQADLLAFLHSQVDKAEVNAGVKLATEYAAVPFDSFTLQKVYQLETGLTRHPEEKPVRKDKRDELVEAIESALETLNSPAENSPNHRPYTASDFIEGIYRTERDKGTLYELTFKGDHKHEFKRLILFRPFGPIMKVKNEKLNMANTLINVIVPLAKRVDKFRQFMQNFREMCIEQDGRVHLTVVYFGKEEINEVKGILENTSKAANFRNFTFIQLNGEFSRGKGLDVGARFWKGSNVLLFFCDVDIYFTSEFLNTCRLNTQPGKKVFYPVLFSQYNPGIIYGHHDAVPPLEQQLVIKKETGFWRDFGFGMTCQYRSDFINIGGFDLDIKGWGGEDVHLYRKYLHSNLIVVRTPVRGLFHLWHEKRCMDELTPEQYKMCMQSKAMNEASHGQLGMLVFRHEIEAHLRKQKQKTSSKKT
Briefly: Destabilization of CSGalNacT-1 in HCV infected human HuH7.5 cells assessed as reduction in CSGalNacT-1 protein levels measured after 72 hrs by Western blot analysis. Conditions: dose 6.25-100 µM. In short, it runs like this: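 Huh7.5 cells infected with HCV (45 IU/cell) and exposed to compound for 72 h. CSGalNAcT-1 protein measured by Western blot and mRNA by qRT-PCR. Error bars are SD of three independent experiments.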

Series [7] has as its system Hepatitis C virus. The experiment in a line: Synergistic antiviral activity against HCV J6/JFH/JC1 infected in human HuH7.5 cells assessed as combination index measured after 72 hrs in presence of daclatasvir by Chou-Talalay method. The series is classed as functional, Hepacivirus hominis.
Series [8] relates to Hepatitis C virus. The experiment in a line: Synergistic antiviral activity against HCV J6/JFH/JC1 infected in human HuH7.5 cells assessed as inhibition of viral protein levels at 6.25 uM in presence of simeprevir measured after 72 hrs by western blot analysis. It is filed as functional, organism-based. Conditions: Hepacivirus hominis. In outline: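 Huh7.5 cells infected with HCV (45 IU/cell) and simultaneously treated with compound (6.25 μM) alone, DAA alone, or both. […] Intracellular protein analysed by Western blot at 72 h. At least triplicate, mean ± SD, Student's t test.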

For series [9], the system named is Hepatitis C virus. Briefly: Antiviral activity against wild-type HCV infected in human HuH7.5 cells assessed as reduction in viral protein levels at 6.25 to 100 uM measured after 72 hrs by Western blot assay. It is filed as functional, organism-based. Conditions: Hepacivirus hominis, dose 6.25-100 µM. In short, it runs like this: as §1
The target of series [10] is T1, Chondroitin sulfate N-acetylgalactosaminyltransferase 1 (Homo sapiens). Briefly: Destabilization of CSGalNacT-1 in human Huh7.5 cells assessed as reduction in CSGalNacT-1 expression measured after 72 hrs by Western blot analysis. The series is classed as cell-based. Conditions: dose 6.25-100 µM.
The target is the same in series [11]. The experiment in a line: Destabilization of CSGalNacT-1 in human Huh7.5 cells assessed as reduction in CSGalNacT-1 mRNA levels at 6.25 to 100 uM measured after 72 hrs by qRT-PCR analysis. Conditions: dose 6.25-100 µM. The series is classed as cell-based.
Series [12] concerns Hepatitis C virus. Briefly: Antiviral activity against HCV J6/JFH/JC1 harboring D168V mutant infected in human Huh7.5 cells assessed as inhibition of viral replication measured after 72 hrs by qRT-PCR analysis. The series is classed as functional, organism-based, Hepacivirus hominis. Conditions: J6/JFH/JC1, Huh7.5, 72 h.

Active and inactive are the calls of the source. The rule behind the calls is not given here.

The term CC50 denotes the concentration that lowers cell viability or growth by half. For orientation: EC50 means the midpoint of the concentration-response curve. `COc1cc(/C=C/c2ccccc2)c(C(=O)O)c(O)c1CC=C(C)C`: the outcome (with Huh7.5; in series [11]) was inactive. Besides, the half-maximal cytotoxic concentration (CC50) at 72 h in series [1] worked out at 91 µM. Besides, the inhibition entry with Hepacivirus hominis [2] and in the series on Hepacivirus hominis [3] was “inactive” throughout. Further, the values for the EC50 in the series with Hepatitis C virus [4], in the series with Hepatitis C virus [5] and in the series on Hepatitis C virus [12] were 3.03 µM, 8.59 µM and 3.8 µM, respectively. Besides, the Activity entry in [6] and in series [10] was “Dose-dependent effect” each time. Further, the CI in the series on Hepatitis C virus [7] is reported as 0.76. Moreover, the result in the series with Hepatitis C virus [8] and in the series on Hepatitis C virus [9] was Active.
